Data reported in ChEMBL document CHEMBL1155887, “Structure-activity relationships of 2-aryl-1H-indole inhibitors of the NorA efflux pump in Staphylococcus aureus” (2008).
In brackets after ≈: the same amount, converted by molar mass. Activity calls are given as the source filed them. No cut-off for these calls is given here.

What follows are compounds tested against T1, Quinolone resistance protein NorA (Staphylococcus aureus) (UniProt P0A0J7) (assay: Inhibition of NorA efflux pump overexpressing Staphylococcus aureus 8325-4 K2378 assessed as ratio of berberine MIC in presence to absence of inhibitor). Conditions: not given.
T1 sequence (whole entry): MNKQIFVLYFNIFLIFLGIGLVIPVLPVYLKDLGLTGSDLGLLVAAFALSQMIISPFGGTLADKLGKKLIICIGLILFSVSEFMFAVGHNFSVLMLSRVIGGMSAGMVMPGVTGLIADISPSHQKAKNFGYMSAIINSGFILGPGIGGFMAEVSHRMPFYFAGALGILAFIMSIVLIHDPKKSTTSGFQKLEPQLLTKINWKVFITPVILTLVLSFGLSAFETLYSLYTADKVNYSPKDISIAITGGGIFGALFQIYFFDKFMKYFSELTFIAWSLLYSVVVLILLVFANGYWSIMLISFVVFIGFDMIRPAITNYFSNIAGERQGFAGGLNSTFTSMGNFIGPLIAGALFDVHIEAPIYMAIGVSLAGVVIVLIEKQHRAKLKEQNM

Compound	Ratio
c1ccc(-c2cc3ccccc3[nH]2)cc1 [2-PHENYL-1H-INDOLE]	4
N#Cc1ccc2[nH]c(-c3ccccc3)cc2c1	2
O=[N+]([O-])c1ccc2[nH]c(-c3ccccc3)cc2c1	2

The compounds below were run on Enterococcus faecalis (assay: Antibacterial activity against Enterococcus faecalis V583). Conditions: not given.
Format: functional
Outline: (§1)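 Panel of Gram-negative and Gram-positive non-Clostridium strains, compound alone: MIC in µg/mL, with 200 µg/mL the highest concentration tested.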

Compound	MIC
OCc1ccc2[nH]c(-c3ccccc3)cc2c1	> 200 mg/L

What follows are compounds tested against T1, Quinolone resistance protein NorA (Staphylococcus aureus) (assay: Inhibition of NorA efflux pump in Staphylococcus aureus K2378 overexpressing NorA assessed as drug level required for two fold potentiation of berberine MIC at 1.56 to 100 ug/mL after 20 hrs by serial dilution method). Conditions: not given.
Outline: (§2)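 Checkerboard of serial 2-fold dilutions of berberine chloride against inhibitor, with inhibitor at 1.56–100 µg/mL. Berberine ranges were 12.5–100 µg/mL for 8325-4 and 200–800 µg/mL for K2378. Each agent was also diluted alone. Cells at 5 10^5 CFU/mL (final), 37 °C for 20 h, read at 600 nm; OD <0.05 counted as no growth. Inhibitor MIC is the lowest concentration lowering the berberine MIC at least 2-fold.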

Compound	MIC	Activity
O=[N+]([O-])c1ccc2[nH]c(-c3cccc(CO)c3)cc2c1	9 µM	–
O=C(O)c1ccc2[nH]c(-c3ccccc3)cc2c1	–	inactive
COC(=O)c1ccc(-c2cc3ccccc3[nH]2)cc1	40 µM	–
c1ccc(-c2cc3ccccc3[nH]2)cc1 [2-PHENYL-1H-INDOLE]	259 µM	–
COC(=O)c1ccc(-c2cc3cc([N+](=O)[O-])ccc3[nH]2)cc1	inactive	–
NS(=O)(=O)c1ccc2[nH]c(-c3ccccc3)cc2c1	–	inactive
COC(=O)c1ccccc1-c1cc2ccccc2[nH]1	20 µM	–
N#Cc1ccc2[nH]c(-c3ccccc3)cc2c1	7.1 µM	–
OCc1ccc(-c2cc3ccccc3[nH]2)cc1	45 µM	–
COC(=O)c1ccccc1-c1cc2cc([N+](=O)[O-])ccc2[nH]1	inactive	–
O=[N+]([O-])c1ccc2[nH]c(-c3ccccc3)cc2c1	1.3 µM	–

The compounds below were run on Enterococcus faecalis (assay: Antibacterial activity against Enterococcus faecalis MMH594). Conditions: not given.
Format: functional
Outline: as §1

Compound	MIC
OCc1ccc2[nH]c(-c3ccccc3)cc2c1	> 200 mg/L

The compounds below were run on Clostridium perfringens (assay: Antibacterial activity against Clostridium perfringens). Conditions: not given.
Format: functional
Outline: (§3)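 Gram-negative and Gram-positive panel, MIC in µg/mL. Highest concentration tested was 200 µg/mL for E. coli O157:H7 and 100 µg/mL for Clostridium perfringens.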

Compound	MIC
OCc1ccc2[nH]c(-c3ccccc3)cc2c1	> 100 mg/L

The compounds below were run on Staphylococcus aureus (assay: Antibacterial activity against wild type Staphylococcus aureus 8325-4 after 18 to 20 hrs by serial dilution method). Conditions: not given.
Format: functional
Outline: (§4)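 Compound alone, without berberine. Cells at 10^5 CFU/mL inoculated into broth and given serial 2-fold dilutions of compound. Incubated 18–20 h at 37 °C, with growth read as absorbance at 600 nm. MIC is the concentration completely inhibiting growth; testing limit 1000 µM.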

Compound	MIC
O=[N+]([O-])c1ccc2[nH]c(-c3cccc(CO)c3)cc2c1	> 1000 µM
O=C(O)c1ccc2[nH]c(-c3ccccc3)cc2c1	> 1000 µM
COC(=O)c1ccc(-c2cc3ccccc3[nH]2)cc1	> 1000 µM
c1ccc(-c2cc3ccccc3[nH]2)cc1 [2-PHENYL-1H-INDOLE]	> 1000 µM
COC(=O)c1ccc(-c2cc3cc([N+](=O)[O-])ccc3[nH]2)cc1	> 1000 µM
NS(=O)(=O)c1ccc2[nH]c(-c3ccccc3)cc2c1	> 1000 µM
COC(=O)c1ccccc1-c1cc2ccccc2[nH]1	> 1000 µM
N#Cc1ccc2[nH]c(-c3ccccc3)cc2c1	> 1000 µM
OCc1ccc(-c2cc3ccccc3[nH]2)cc1	> 1000 µM
COC(=O)c1ccccc1-c1cc2cc([N+](=O)[O-])ccc2[nH]1	> 1000 µM
O=[N+]([O-])c1ccc2[nH]c(-c3ccccc3)cc2c1	> 1000 µM
OCc1ccc2[nH]c(-c3ccccc3)cc2c1	28 µM (≈ 6.25 µg/mL)

What follows are compounds tested on Clostridioides difficile (assay: Antibacterial activity against Clostridium difficile VP110463). Conditions: not given.
Format: functional
Outline: (§5)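 Clostridium difficile panel, compound alone: MIC in µg/mL, with 100 µg/mL the highest concentration tested.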

Compound	MIC
OCc1ccc2[nH]c(-c3ccccc3)cc2c1	> 100 mg/L

The compounds below were run against T1, Quinolone resistance protein NorA (Staphylococcus aureus) (assay: Inhibition of NorA efflux pump in wild type Staphylococcus aureus 8325-4 assessed as drug level required for two fold potentiation of berberine MIC at 1.56 to 100 ug/mL after 20 hrs by serial dilution method). Conditions: not given.
Outline: as §2

Compound	MIC	Activity
O=[N+]([O-])c1ccc2[nH]c(-c3cccc(CO)c3)cc2c1	5 µM	–
O=C(O)c1ccc2[nH]c(-c3ccccc3)cc2c1	–	inactive
COC(=O)c1ccc(-c2cc3ccccc3[nH]2)cc1	20 µM	–
c1ccc(-c2cc3ccccc3[nH]2)cc1 [2-PHENYL-1H-INDOLE]	65 µM	–
COC(=O)c1ccc(-c2cc3cc([N+](=O)[O-])ccc3[nH]2)cc1	17 µM	–
NS(=O)(=O)c1ccc2[nH]c(-c3ccccc3)cc2c1	–	inactive
COC(=O)c1ccccc1-c1cc2ccccc2[nH]1	20 µM	–
N#Cc1ccc2[nH]c(-c3ccccc3)cc2c1	3.6 µM	–
OCc1ccc(-c2cc3ccccc3[nH]2)cc1	22 µM	–
COC(=O)c1ccccc1-c1cc2cc([N+](=O)[O-])ccc2[nH]1	34 µM	–
O=[N+]([O-])c1ccc2[nH]c(-c3ccccc3)cc2c1	1.3 µM	–

These compounds were tested on Pseudomonas aeruginosa (assay: Antibacterial activity against Pseudomonas aeruginosa PA14). Conditions: not given.
Format: functional
Outline: as §1

Compound	MIC
OCc1ccc2[nH]c(-c3ccccc3)cc2c1	> 200 mg/L

What follows are compounds tested on Staphylococcus aureus (assay: Antibacterial activity against Staphylococcus aureus K2378 overexpressing NorA after 18 to 20 hrs by serial dilution method). Conditions: not given.
Format: functional
Outline: as §4

Compound	MIC
OCc1ccc2[nH]c(-c3ccccc3)cc2c1	28 µM (≈ 6.25 µg/mL)

These compounds were tested against T1, Quinolone resistance protein NorA (Staphylococcus aureus) (assay: Inhibition of NorA efflux pump in NorA knockout Staphylococcus aureus K1758 assessed as drug level required for two fold potentiation of berberine MIC at 1.56 to 100 ug/mL after 20 hrs by serial dilution method). Conditions: not given.

Compound	MIC	Activity
O=[N+]([O-])c1ccc2[nH]c(-c3cccc(CO)c3)cc2c1	9 µM	–
O=C(O)c1ccc2[nH]c(-c3ccccc3)cc2c1	–	inactive
COC(=O)c1ccc(-c2cc3ccccc3[nH]2)cc1	–	inactive
c1ccc(-c2cc3ccccc3[nH]2)cc1 [2-PHENYL-1H-INDOLE]	–	inactive
COC(=O)c1ccc(-c2cc3cc([N+](=O)[O-])ccc3[nH]2)cc1	–	inactive
NS(=O)(=O)c1ccc2[nH]c(-c3ccccc3)cc2c1	–	inactive
COC(=O)c1ccccc1-c1cc2ccccc2[nH]1	–	inactive
N#Cc1ccc2[nH]c(-c3ccccc3)cc2c1	–	inactive
OCc1ccc(-c2cc3ccccc3[nH]2)cc1	–	inactive
COC(=O)c1ccccc1-c1cc2cc([N+](=O)[O-])ccc2[nH]1	–	inactive
O=[N+]([O-])c1ccc2[nH]c(-c3ccccc3)cc2c1	0.63 µM	–

These compounds were tested against T1, Quinolone resistance protein NorA (Staphylococcus aureus) (assay: Inhibition of NorA efflux pump overexpressed in Staphylococcus aureus 1199B assessed as increase in susceptibility to ciprofloxacin at 1.5 ug/mL by serial broth microdilution method). Conditions: not given.

Compound	fold change (FC)
O=[N+]([O-])c1ccc2[nH]c(-c3ccccc3)cc2c1	4

These compounds were tested on Staphylococcus aureus (assay: Antibacterial activity against NorA knockout Staphylococcus aureus K1758 after 18 to 20 hrs by serial dilution method). Conditions: not given.
Format: functional
Outline: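 Compound alone, without berberine: cells at 10^5 CFU/mL in broth, serial 2-fold dilutions of compound, 18–20 h at 37 °C, growth read at 600 nm. MIC is the lowest concentration giving complete growth inhibition. The testing limit was 1000 µM.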

Compound	MIC
O=[N+]([O-])c1ccc2[nH]c(-c3cccc(CO)c3)cc2c1	> 1000 µM
O=C(O)c1ccc2[nH]c(-c3ccccc3)cc2c1	> 1000 µM
COC(=O)c1ccc(-c2cc3ccccc3[nH]2)cc1	> 1000 µM
c1ccc(-c2cc3ccccc3[nH]2)cc1 [2-PHENYL-1H-INDOLE]	> 1000 µM
COC(=O)c1ccc(-c2cc3cc([N+](=O)[O-])ccc3[nH]2)cc1	> 1000 µM
NS(=O)(=O)c1ccc2[nH]c(-c3ccccc3)cc2c1	> 1000 µM
COC(=O)c1ccccc1-c1cc2ccccc2[nH]1	> 1000 µM
N#Cc1ccc2[nH]c(-c3ccccc3)cc2c1	> 1000 µM
OCc1ccc(-c2cc3ccccc3[nH]2)cc1	> 1000 µM
COC(=O)c1ccccc1-c1cc2cc([N+](=O)[O-])ccc2[nH]1	> 1000 µM
O=[N+]([O-])c1ccc2[nH]c(-c3ccccc3)cc2c1	> 1000 µM
OCc1ccc2[nH]c(-c3ccccc3)cc2c1	14 µM (≈ 3.13 µg/mL)

The compounds below were run on Clostridioides difficile (assay: Antibacterial activity against Clostridium difficile CD2001). Conditions: not given.
Format: functional
Outline: as §5

Compound	MIC
OCc1ccc2[nH]c(-c3ccccc3)cc2c1	> 100 mg/L

These compounds were tested against T1, Quinolone resistance protein NorA (Staphylococcus aureus) (assay: Inhibition of NorA efflux pump overexpressed Staphylococcus aureus K2361 assessed as increase in antibacterial activity of berberine at 3 ug/mL). Conditions: not given.

Compound	Activity
O=[N+]([O-])c1ccc2[nH]c(-c3ccccc3)cc2c1	Active

The compounds below were run on Pseudomonas aeruginosa (assay: Antibacterial activity against Pseudomonas aeruginosa PAO1). Conditions: not given.
Format: functional
Outline: as §1

Compound	MIC
OCc1ccc2[nH]c(-c3ccccc3)cc2c1	> 200 mg/L

Each compound was assayed on Escherichia coli (assay: Antibacterial activity against Escherichia coli BW-25113). Conditions: not given.
Format: functional
Outline: as §1

Compound	MIC
OCc1ccc2[nH]c(-c3ccccc3)cc2c1	> 200 mg/L

Each compound was assayed on Enterococcus faecalis (assay: Antibacterial activity against Enterococcus faecalis OG1RF). Conditions: not given.
Format: functional
Outline: as §1

Compound	MIC
OCc1ccc2[nH]c(-c3ccccc3)cc2c1	> 200 mg/L

The compounds below were run against T1, Quinolone resistance protein NorA (Staphylococcus aureus) (assay: Inhibition of NorA efflux pump in wild type Staphylococcus aureus 8325-4 assessed as ratio of berberine MIC in presence to absence of inhibitor). Conditions: not given.

Compound	Ratio
c1ccc(-c2cc3ccccc3[nH]2)cc1 [2-PHENYL-1H-INDOLE]	4
N#Cc1ccc2[nH]c(-c3ccccc3)cc2c1	2
O=[N+]([O-])c1ccc2[nH]c(-c3ccccc3)cc2c1	2

These compounds were tested on Clostridioides difficile (assay: Antibacterial activity against Clostridium difficile CD196). Conditions: not given.
Format: functional
Outline: as §5

Compound	MIC
OCc1ccc2[nH]c(-c3ccccc3)cc2c1	> 100 mg/L

These compounds were tested on Escherichia coli (assay: Antibacterial activity against Escherichia coli O157:H7). Conditions: not given.
Format: functional
Outline: as §3

Compound	MIC
OCc1ccc2[nH]c(-c3ccccc3)cc2c1	> 200 mg/L

These compounds were tested on Escherichia coli (assay: Antibacterial activity against Escherichia coli UT189). Conditions: not given.
Format: functional
Outline: as §1

Compound	MIC
OCc1ccc2[nH]c(-c3ccccc3)cc2c1	> 200 mg/L

The compounds below were run on Salmonella typhimurium (assay: Antibacterial activity against Salmonella Typhimurium CS132). Conditions: Salmonella enterica.
Format: functional, Salmonella enterica subsp. enterica serovar Typhimurium
Outline: as §1

Compound	MIC
OCc1ccc2[nH]c(-c3ccccc3)cc2c1	> 200 mg/L
